# SUMO1 PPI mod: modulators of human SUMO1-mediated protein-protein interactions. SUMO1 binding to a labelled peptide, TR-FRET, 1 h. inhibition, % at 20 µM. 0.33% of 360,000 active; in the data active = inhibition above about 37%
# Target sequence (P63165 whole entry, looked up): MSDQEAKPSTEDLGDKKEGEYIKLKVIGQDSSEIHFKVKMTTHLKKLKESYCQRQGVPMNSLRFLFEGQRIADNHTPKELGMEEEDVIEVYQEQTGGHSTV
# LMPTP block: blocks human LMPTP phosphatase. P24666. recombinant LMPTP-A, OMFP fluorogenic substrate, fluorescence intensity. inhibition, % at 20 µM. 0.22% of 360,000 active. AID 651560;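 active = compounds that cut the enzyme signal by at least half of the control window in the single-dose screen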;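 note: plate controls were DMSO wells with enzyme plus substrate for no effect and substrate without enzyme for full effect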
# Target sequence (P24666 whole entry, looked up): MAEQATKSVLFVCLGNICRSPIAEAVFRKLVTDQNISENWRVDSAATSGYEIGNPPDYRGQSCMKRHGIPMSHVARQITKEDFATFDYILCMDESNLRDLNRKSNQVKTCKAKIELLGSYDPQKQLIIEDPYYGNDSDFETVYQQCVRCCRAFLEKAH
#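 Assay system: LMPTP-A enzyme. Input: 0.625 nM LMPTP-A final. Probe or stimulus: 400 µM OMFP. Compound dosing: single 20 µM dose. Schedule: 50 min dark incubation at room temperature. Detection: fluorescence intensity of OMFP turnover product. Read-out: percent inhibition versus substrate-only and uninhibited controls. Benchmarks: no-enzyme low control, uninhibited high control.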
# STEP block: inhibitors of human striatal-enriched phosphatase STEP; 0.25% of 360,000 active; recombinant STEP, OMFP fluorogenic substrate, fluorescence; inhibition, % at 20 µM; P54829;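 active = inhibition at 20 µM, scaled per plate between control wells, above about 37%, limit read from the data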;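 note: 0% = DMSO with enzyme and substrate and 100% = substrate only without enzyme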
#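 Measure: Control-normalized % inhibition with plate pattern correction | Test system: STEP phosphatase, cell-free reaction | Medium: pH 6.0 Bis-Tris with DTT and Tween 20 | Technique: Fluorescence, 480/540 nm | Times: Reaction 20 min, ambient temperature | Doses: Single compound dose of 20 µM, 1% DMSO final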
# DNMT1 block: blocks human DNA methyltransferase DNMT1; inhibition (reported as % activation of signal), % at 10 µM; 0.83% of 360,000 active; DNMT1 molecular beacon, Hinp1I cleavage, fluorescence; P26358; in the data active = inhibition above about 50%
# Scp1 inh: blocks human Scp-1 phosphatase activity; AID 493091; 0.88% of 340,000 active; inhibition, % at 20 µM; Recombinant Scp1, phosphopeptide, malachite green phosphate absorbance; Q9GZU7;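 active = inhibition above about 50% at 20 µM, limit read from the data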;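 note: plate controls were DMSO wells with enzyme for no effect and wells lacking enzyme for full effect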
#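 Test system – truncated SCP-1 phosphatase (76-261aa) · Reagent – Phosphorylated 17-residue peptide substrate · Incubation – 45 min room-temperature reaction, 5 min colour, 30 min stabiliser · Detection – colorimetric phosphate reagent with accelerator and stabiliser, absorbance at 630 nm · Measure – % inhibition at 20 µM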
# * = called active by the depositor; / = not tested or not shown. Rows were chosen to be rich in hits. Some 1.8% of all compounds tested hit in one or more screens of this group.
SMILES,SUMO1 PPI mod,LMPTP block,STEP block,DNMT1 block,Scp1 inh
COC(=O)c1c(C)cc(O)cc1O,5,-1,1,-2,-4
O=c1oc2ccccc2cc1-c1nc2c(s1)CCc1ccccc1-2,-5,2,0,-28,-16
CC1CN(S(=O)(=O)c2cccc(C(=O)OCc3cc(=O)oc4cc(O)ccc34)c2)CC(C)O1 (configuration not stated),1,3,-2,14,18
O=Cc1ccnc(-c2ccc(OC(=O)c3ccco3)cc2)n1,56*,1,3,-8,-9
COc1cccc(CC(NC(C)=O)C(=O)NC2CCN(C(=O)C3CCCCC3)CC2)c1OC (configuration not stated),1,-1,-1,3,-2
COc1ccc(OC)c(-c2c3cc(O)c(=O)cc-3oc3cc(O)c(O)cc23)c1,25,78*,16,150*,68*
Cc1ccnc(NS(=O)(=O)c2ccc(N3C(=O)c4ccccc4C3=O)cc2)n1,-18,-1,0,0,-3
CC(C)CNC(=O)[C@@H]1CSC2c3ccccc3C(=O)N21 (some centres not stated),-3,-1,0,0,-9
Cc1cc(F)ccc1-c1cc(C(=O)NCc2cccc(C(F)(F)F)c2)[nH]n1,4,3,0,-8,/
COc1ccc(CC2(CO)CCN(S(=O)(=O)c3c(C)nn(C)c3Cl)CC2)cc1,-4,-1,-3,-36,6
CN(C)/C=C1\C(=O)ON=C1c1ccccc1,-4,-1,-5,3,-3
CN1CCN(C2=C(Cl)C(=O)c3ccccc3C2=O)CC1,62*,28,6,87*,-8
CCOc1cccc(CNc2ccc(O)cc2)c1OCc1ccccc1Cl,44*,22,-6,-46,-8
CN1CCN(C(=O)c2cnn(-c3ccccc3)c2NC(=O)c2ccccc2Cl)CC1,55*,0,1,-2,-5
COCCNc1nc(NCc2cc(-c3ccc(OC)cc3)no2)c2sccc2n1,7,57*,2,-7,/
CCOc1cc(C(=O)OCC(=O)c2c(C)[nH]c3ccccc23)ccc1OCC(=O)N1CCOCC1,39*,-1,2,-1,-9
O=C(Nc1ccccc1)c1cc(C2CCCCN2C(=O)c2ccccc2)on1 (configuration not stated),2,-2,-1,1,/
CN(C)CCN1C(=O)c2cccc3cc([N+](=O)[O-])cc(c23)C1=O,1,4,0,69*,5
CC(C)(C)OC(=O)[C@H](Cc1ccccc1)NC(=O)c1ncn2c1c(=O)[nH]c1ccc(Br)cc12,-28,73*,2,48,/
O=C(COc1ccc(Br)cc1)N(Cc1nnc(-c2ccccc2Cl)o1)C1CC1,-9,-6,1,0,/
COc1ccc(OCc2nnc(SCC(=O)Nc3cccc(C(C)=O)c3)o2)cc1,0,-1,1,-3,-6
Cc1ccc(C(C)C)c(OCC(=O)OCC(=O)c2c(N)n(C)c(=O)n(C)c2=O)c1,1,0,2,3,-3
O=C(CSc1nc(-c2ccccc2)nc2c1Cc1ccccc1O2)Nc1ccc(C(=O)O)cc1,70*,79*,87*,88*,90*
COc1ccc(/C=N/OCC(=O)N=Nc2c(O)[nH]c3ccc(Br)cc23)cc1,-9,5,3,79*,-3
Cc1ccc(-c2nnn(CC(=O)N(Cc3cccs3)C(C(=O)NC3CCCC3)c3ccncc3)n2)cc1 (configuration not stated),45*,1,3,-21,13
CSc1nc2ccc3nc(NC(=O)c4ccc(Cl)s4)sc3c2s1,4,7,0,24,-3
COc1ccccc1Nc1c([N+](=O)[O-])cc(C)cc1[N+](=O)[O-],-32,3,5,1,-5

# Assay outcomes as filed in PubChem.
